Assay outcomes deposited in PubChem by several laboratories.
Measles CPE = compounds protecting cells from measles virus cytopathic effect, primary screen, measles RdRp inhibitor project, single point, MLSMR library, absorbance. Measles virus-infected cells, CPE protection. protection (pct of control), % at 4 µM. actives 1.5% (n = 140,000); in the data active = protection mostly above about 24%, no sharp cut-off; inactive = mostly below about 26%
RAM network inh = inhibitors of the yeast RAM network, primary screen, dse1pr::URA3 reporter, 5-FOA selection; S. cerevisiae dse1pr::URA3 reporter, 5-FOA growth OD615, 2 d; analog-sensitive cbk1-as2 kinase mutant strain; inhibition, % at 50 µM; actives 1.8% (n = 190,000); AID 868, 2007;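 active = inhibition above a set limit, 3 SD over mean compound inhibition, cut at about 8.4% in these data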;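 note: 0% = DMSO-only wells with no growth and 100% = 10 µM 1-NA-PP1 full growth; inhibition rescues growth on 5-FOA so higher OD means more RAM inhibition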
Phagocyt inh = inhibitors of macrophage phagocytosis, primary screen, imaging, J774A.1 cells, IgG beads | inhibition, % at 5 µM | J774A.1 macrophage IgG-bead phagocytosis | actives 0.07% (n = 110,000);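 active = inhibition above the mean of the plate negative controls plus 5 SD, cut at about 13% in these data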;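 note: phagocytic index as fraction of beads internalized from green versus red external bead signal; plate controls were DMSO negative control for no effect and cytochalasin-D positive control for full effect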
Yeast lifespan up = compounds extending yeast replicative lifespan, primary screen, S. cerevisiae, OD615; S. cerevisiae growth with nicotinamide; deaD strain in restrictive glucose medium; actives 0.68% (n = 130,000); inhibition of the nicotinamide effect, % at 10 µM;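 active = inhibition above a set limit, placed 3 SD over the median of all compounds, cut at about 26% in these data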;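 note: 0% = nicotinamide-treated wells and 100% = cells grown without nicotinamide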
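assay system = DeaD-strain S. cerevisiae | measured by = absorbance at 615 nm | probe or stimulus = nicotinamide 1.5 mM | buffer or medium = CSMM-D glucose medium, restrictive | times = 48 h at 30 °C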
Yeast growth inh = growth inhibitors of yeast BB579 in restrictive medium, primary screen, yeast lifespan-shortening project, S. cerevisiae; OD615, 48 h; inhibition, % at 10 µM; actives 0.51% (n = 140,000); AID 804, 2007;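 active = inhibition above a set limit, 3 SD over the mean compound inhibition, cut at about 44% in these data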
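Assay system: S. cerevisiae DeaD strain BB579 yeast. Medium: CSMM-D restrictive synthetic medium containing dextrose (glucose). Times: 4 h cell preincubation, 48 h compound exposure, 30 °C humidified. Signal: OD615 turbidity measurement. Benchmarks: positive control amphotericin B 10 µg/mL.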
An asterisk follows results filed as active; x = no result shown. Hits are enriched below; roughly 3.6% of the tested compounds scored in any of these assays.

SMILES	Measles CPE	RAM network inh	Phagocyt inh	Yeast lifespan up	Yeast growth inh
COc1ccc(/C=C2\CN(Cc3ccccc3)C/C(=C\c3ccc(OC)cc3)C2=O)cc1	17	11*	-9	0	-18
Cc1ccc(NC(=O)CN(C)C(=O)CSc2nc3ccccc3c(=O)n2Cc2ccco2)cc1	13	4	-2	-9	-26
Cc1ccc(-n2c(SCC(=O)Nc3cccc(S(=O)(=O)NC4=NCCCCC4)c3)nc3ccccc3c2=O)cc1	6	9.8*	-4	-2	-19
Cc1cc(C)cc(OCc2nnc(SCC(=O)c3ccccc3)o2)c1	4	8	1	-12	-58
Nc1ccccc1C(=O)NCc1ccc(Cl)cc1	15	2	-4	-1	-53
Cc1c(C(=O)N2CCN(C)CC2)oc2c1C(=O)CC(C)(C)C2	3	3	x	-8	-84
CC12CCC(C(=O)Nc3ncc([N+](=O)[O-])s3)(OC1=O)C2(C)C (stereo not given)	15	4	x	-4	-26
CCCC(=O)OCCn1c(Br)nc2c1c(=O)[nH]c(=O)n2C	35*	0	x	-2	-23
CC(=O)c1cc(C#N)c(SCc2ccc(F)cc2)nc1C	2	7	-1	5	-41
c1ccc(-c2ccc(C(c3ccccc3)n3ccnc3)cc2)cc1 (stereo not given)	41	0	x	-7	96*
CC1=Nc2ccccc2/C1=C\c1nc(-c2ccc(F)cc2)oc1O	1	8.6*	-1	-15	-32
Cc1cccc(NC(=S)NNC(=O)Cc2ccccc2)c1	3	0	-12	0	-24
CCCN(CCC)CCNS(=O)(=O)c1ccc2c(c1)CCN2C(=O)C1CCC1	11	2	0	-3	-69
Cc1ccc(C(=O)O)cc1N=Cc1cc(Br)cc(Br)c1O	2	1	-1	4	90*
Cc1cc(N2CCOCC2)ccc1/C=C1\SC(=O)N(C(C)C)C1=O	8	11*	x	-13	-15
CC(C)CC(=O)O/N=C1\C(=O)N(Cc2ccc(Cl)cc2)c2ccc([N+](=O)[O-])cc21	8	8.4*	2	1	-26
NC(N)=N/N=C/c1cccc(Cl)c1Cl	x	1	x	x	x
COc1ccc(C(=O)NC(=S)NNC(=O)c2ccc(NC(=O)C(C)C)cc2)cc1	14	6	-3	33*	-21
CCCCN1CC2([N+](=O)[O-])C=CC(=O)C([N+](=O)[O-])(C1)C2CC(=O)c1ccccc1 (stereo not given)	6	1	-7	-2	6
Cc1ccc(N2C(=O)Nc3ccccc3C2(O)C(=O)N2CCN(c3ccccn3)CC2)cc1C (stereo not given)	x	0	x	x	x
COC(=O)N/N=C(\C)c1ccco1	x	1	x	x	x
COc1ccc(NC(=S)N2CCCC2c2ccc(OC)c(OC)c2)cc1 (stereo not given)	x	9.9*	x	x	x
O=C(O)c1ccccc1O	43*	1	x	5	-16
Cc1ccc(S(=O)(=O)N(C)C)cc1NC(=O)COC(=O)/C=C/c1ccc2c(c1)OCO2	x	9.3*	x	x	x
O=C(Nc1ccccc1)Nc1ccc(F)c([N+](=O)[O-])c1	10	2	-6	-1	-5
SMILES	Measles CPE	RAM network inh	Phagocyt inh	Yeast lifespan up	Yeast growth inh
Cc1ccc(C(CCN(Cc2ccccc2)C(=O)c2ccco2)c2ccco2)cc1 (stereo not given)	7	11*	x	1	-29
COc1ccc(CCn2c(N)c(S(=O)(=O)c3cccs3)c3nc4ccccc4nc32)cc1OC	3	8.4*	x	-4	-16
O=S(=O)(Nc1ccccn1)c1cccs1	x	3	x	x	x
COc1ccc(/C(C)=N/NC(=O)c2ccc(CSc3cccc4cccnc34)cc2)cc1OC	70*	-1	x	-25	71*
C=CCOc1c(Cl)cc(CNc2ccc(N(C)C)cc2)cc1OC	5	8.4*	x	-1	-65
Cc1ccc(NC(=O)CSc2nc3c(cc2C#N)C(=O)CCC3)cc1S(=O)(=O)N(C)C	8	8.5*	-7	6	-43
O=C(Nc1ccccc1OC(=O)c1ccc(Cl)cc1)c1ccc(Cl)cc1	79*	3	-5	2	-42
COc1ccc(Cl)cc1NC(=O)CN(C)CC(=O)Nc1ccccc1N1CCOCC1	x	0	x	x	x
O=C(Cn1cnc2ccccc21)N1CCc2ccccc21	x	2	x	x	x
COc1ccc(CN2CCC(=O)NC2=O)cc1	11	0	0	-15	7
CCC(C(=O)OCC(=O)Nc1ccc(SC(F)F)cc1)c1ccccc1 (stereo not given)	14	8.4*	-3	-1	-24
CCOCCCNCc1cc(Cl)cc(Cl)c1OCC	x	1	x	x	x
COc1ccc(C(=O)C(OC(=O)CNC(=O)c2ccco2)c2ccccc2)cc1 (stereo not given)	53*	3	x	-24	-27
Cc1cc(C(C#N)c2ccccc2F)n2ncnc2n1 (stereo not given)	x	1	x	x	x
COc1ccc(C(=O)NCc2ccc3c(c2)cc(C)n3C)cc1OC	x	4	x	x	x
CCOC(=O)C(=O)Nc1nnc(SCc2ccc(F)cc2)s1	10	0	-2	35*	-2
Cc1ccc2[nH]c(=O)c(CN(CCO)Cc3nnnn3CCc3ccccc3)cc2c1	6	-1	-3	68*	-15
CC1=CC2=NC(=O)/C(=C\c3cccn3CCOc3ccccc3)C(=N)N2O1	12	6	-8	-1	-10
CC(Oc1ccc(Cl)cc1)c1ccnc(N)n1 (stereo not given)	x	0	x	x	x
CCOC(=O)C(=Cc1ccc(-n2ccnc2)cc1)C(=O)OCC	x	0	x	x	x
COC(=O)C(CCSC)NS(=O)(=O)c1ccc(Cl)cc1 (stereo not given)	x	-1	x	x	x
CCc1ccc(C(=O)COC(=O)CNC(=O)COc2ccccc2)cc1	3	0	-4	-1	-27
CN(C)S(=O)(=O)c1ccc(N2CCCC2)c(C(=O)Nc2nc(-c3cc(F)ccc3F)cs2)c1	3	9.2*	9	5	-19
NC(=S)N/N=C/c1ccc(-c2ccccc2)o1	x	3	x	x	x
CSc1nnc(-c2ccco2)c(-c2ccco2)n1	5	1	0	-18	-54
SMILES	Measles CPE	RAM network inh	Phagocyt inh	Yeast lifespan up	Yeast growth inh
Clc1ccc(NC2(c3nnnn3C3CCCCC3)CCCCC2)cc1	50*	3	1	2	-27
CCCSC1=N/C(=C\c2ccc3c(c2)OCO3)C(=O)S1	2	10*	-3	-18	-62
CCC(C)NC(=O)CS(=O)Cc1nc(-c2ccccc2C)oc1C (stereo not given)	13	1	-1	0	47*
Cc1[nH]n(-c2ncc(-c3ccccc3)s2)c(=O)c1C(c1ccc(Br)cc1)C(C#N)C#N (stereo not given)	34	11*	-5	19	2
CCCCNC(=O)OCCNC(=O)Oc1cccc(C)c1	15	2	0	-3	-16
O=C(COC(=O)/C=C/c1ccc2c(c1)OCO2)NC1CC1	26*	3	-2	1	-37
